In ChEMBL document CHEMBL4014269, “Antibacterial and Hypoglycemic Diterpenoids from Salvia chamaedryoides” (J Nat Prod, 2017) one finds MIC, Activity and IC50 data, which are given here for nine compounds.

In brackets after ≈: the same amount, converted by molar mass. Activity calls are given as the source filed them. No cut-off for these calls is given here.

The test system of assay [1] is Enterococcus faecalis. Briefly: Antibacterial activity against vancomycin-resistant Enterococcus faecalis isolate MB 1 after 24 hrs by microdilution assay. It counts as functional. The conditions noted are these: isolate MB 1, 24 h. A digest of the protocol: (§1)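 Clinical isolates from various clinical specimens, identified by standard procedures and kept in a hospital microbiology laboratory collection. The MIC was read by broth microdilution, following a method described in earlier work.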

Assay [2] has as its system Enterococcus faecalis. Briefly: Antibacterial activity against Enterococcus faecalis isolate MB 3 after 24 hrs by microdilution assay. The assay is classed as functional. To be noted: isolate MB 3, 24 h. The method in brief: (§2)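 Clinical isolates from a hospital microbiology collection, identified by standard procedures; MICs by broth microdilution.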
Assay [3] deals with Escherichia coli. Put plainly: Antibacterial activity against Escherichia coli isolate MB 123 after 24 hrs by microdilution assay. It counts as functional. A digest of the protocol:
as §1

The test system of assay [4] is Enterococcus faecalis. Briefly: Antibacterial activity against vancomycin-resistant Enterococcus faecalis isolate MB 49 after 24 hrs by microdilution assay. The conditions noted are these: isolate MB 49, 24 h. The assay is classed as functional. A digest of the protocol: as §1
Assay [5] concerns Staphylococcus aureus. Briefly: Antibacterial activity against methicillin-sensitive Staphylococcus aureus isolate MB 21 after 24 hrs by microdilution assay. It counts as functional. To be noted: isolate MB 21, 24 h. A digest of the protocol:
as §2

Assay [6] deals with Proteus mirabilis. Put plainly: Antibacterial activity against Proteus mirabilis isolate MB 14 after 24 hrs by microdilution assay. The assay is classed as functional. A digest of the protocol:
as §1

In assay [7] the test system is Staphylococcus aureus. Put plainly: Antibacterial activity against methicillin-resistant Staphylococcus aureus isolate MB 18 after 24 hrs by microdilution assay. The conditions noted are these: isolate MB 18, 24 h. The assay is classed as functional. A digest of the protocol:
as §1

Assay [8] concerns Staphylococcus epidermidis. Briefly: Antibacterial activity against methicillin-sensitive Staphylococcus epidermidis isolate MB 65 after 24 hrs by microdilution assay. The assay is classed as functional. To be noted: isolate MB 65, 24 h. The method in brief: as §2
The test system of assay [9] is Enterococcus faecium. Briefly: Antibacterial activity against vancomycin-resistant Enterococcus faecium isolate MB 2 after 24 hrs by microdilution assay. It counts as functional. The conditions noted are these: isolate MB 2, 24 h. The method in brief: as §1
For assay [10], the system named is Staphylococcus epidermidis. Put plainly: Antibacterial activity against methicillin-resistant Staphylococcus epidermidis isolate MB 64 after 24 hrs by microdilution assay. It counts as functional. The conditions noted are these: isolate MB 64, 24 h. The method in brief: as §1
Assay [11] concerns Nakaseomyces glabratus. Put plainly: Antifungal activity against Candida glabrata isolate MB 8 after 48 hrs by microdilution assay. The assay is classed as functional. A digest of the protocol:
as §1

The test system of assay [12] is Staphylococcus aureus. Briefly: Antibacterial activity against methicillin-resistant Staphylococcus aureus isolate MB 10 after 24 hrs by microdilution assay. It counts as functional. The conditions noted are these: isolate MB 10, 24 h. A digest of the protocol: as §1
The subject of assay [13] is Staphylococcus epidermidis. Put plainly: Antibacterial activity against methicillin-resistant Staphylococcus epidermidis isolate MB 20 after 24 hrs by microdilution assay. It counts as functional. To be noted: isolate MB 20, 24 h. A digest of the protocol:
as §1

For assay [14], the system named is Enterococcus faecium. Put plainly: Antibacterial activity against Enterococcus faecium isolate MB 55 after 24 hrs by microdilution assay. The assay is classed as functional. The conditions noted are these: isolate MB 55, 24 h. A digest of the protocol:
as §1

In assay [15] the test system is Staphylococcus aureus. Briefly: Antibacterial activity against methicillin-resistant Staphylococcus aureus isolate MB 9 after 24 hrs by microdilution assay. It counts as functional. To be noted: isolate MB 9, 24 h. A digest of the protocol: as §1
Assay [16] deals with Enterococcus faecalis. Put plainly: Antibacterial activity against vancomycin-resistant Enterococcus faecalis isolate MB 51 after 24 hrs by microdilution assay. It counts as functional. The conditions noted are these: isolate MB 51, 24 h. A digest of the protocol: as §1
Assay [17] has as its system Candida albicans. Briefly: Antifungal activity against Candida albicans isolate MB 31 after 48 hrs by microdilution assay. It counts as functional. A digest of the protocol:
as §1

In assay [18] the test system is Moraxella catarrhalis. Put plainly: Antibacterial activity against Moraxella catarrhalis isolate MB 15 after 24 hrs by microdilution assay. It counts as functional. A digest of the protocol: as §1
The test system of assay [19] is Staphylococcus epidermidis. Briefly: Antibacterial activity against methicillin-resistant Staphylococcus epidermidis isolate MB 26 after 24 hrs by microdilution assay. To be noted: isolate MB 26, 24 h. The assay is classed as functional. The method in brief:
as §1

Assay [20] has as its system Enterococcus faecium. Briefly: Antibacterial activity against vancomycin-resistant Enterococcus faecium isolate MB 23 after 24 hrs by microdilution assay. It counts as functional. The conditions noted are these: isolate MB 23, 24 h. A digest of the protocol: as §1
In assay [21] the test system is Klebsiella pneumoniae. Briefly: Antibacterial activity against Klebsiella pneumoniae isolate MB 11 after 24 hrs by microdilution assay. It counts as functional. A digest of the protocol:
as §1

In assay [22] the test system is Enterococcus faecium. Put plainly: Antibacterial activity against vancomycin-resistant Enterococcus faecium isolate MB 50 after 24 hrs by microdilution assay. It counts as functional. To be noted: isolate MB 50, 24 h. The method in brief:
as §1

Assay [23] concerns the target alpha-glucosidase (Saccharomyces cerevisiae). Briefly: Inhibition of alpha-glucosidase (Saccharomyces cerevisiae) using 4-nitrophenyl alpha-D-glucopyranoside as substrate after 10 mins.
The target in assay [24] is Alpha-amylase (Sus scrofa). Put plainly: Inhibition of alpha-amylase (hog pancreas) using starch as substrate preincubated for 10 mins followed by substrate addition measured after 10 mins by dinitrosalicylic acid color reagent based assay.

Take `O=C1OCC=C1[C@H]1CCc2ccc3c(c2C1)[C@H](c1ccoc1)OC3=O`: the MIC in [1], in [2], in assay [4], in assay [5], in [7] and in assay [8] was above 128 µg/mL each time. Besides, the MIC in [9] is 381 µM (≈ 128 µg/mL); in assay [10], above 128 µg/mL; in assay [12], above 128 µg/mL; in assay [13] it was above 128 µg/mL; in assay [14], 381 µM; in assay [15], above 128 µg/mL. Moreover, the MIC in [16] is above 128 µg/mL; in assay [19] it was above 128 µg/mL; in [20], 381 µM; in assay [22], 381 µM. The outcome in assay [3], in assay [6], in assay [11], in [17], in assay [18] and in assay [21] was inactive.

On to `C[C@@]12/C=C/C=C\C3=C(COC3=O)C[C@@H](O)[C@H]1C(=O)O[C@@H](c1ccoc1)C2`, for which the MIC in assay [1] was 180 µM; in assay [2], 89.9 µM; in [4], 180 µM; in [5], above 128 µg/mL; in assay [7], above 128 µg/mL; in assay [8] it was above 128 µg/mL. The MIC in assay [9] was 89.9 µM (≈ 32 µg/mL); in assay [10], above 128 µg/mL; in [12] it was above 128 µg/mL; in assay [13], above 128 µg/mL; in [14], 89.9 µM; in assay [15], above 128 µg/mL. The MIC was 89.9 µM in assay [16], above 128 µg/mL in assay [19], 180 µM in assay [20] and 180 µM in [22]. Besides, the result in assay [3], in assay [6], in assay [11], in [17], in assay [18] and in [21] was inactive.

For the compound `C[C@]12C[C@H](c3ccoc3)OC(=O)[C@@]1(O)[C@H](O)C[C@@]13COC(=O)C1=CCC[C@@H]32`, the minimum inhibitory concentration (MIC) in [1], in [2], in [4], in assay [5], in [7] and in [8] was above 128 µg/mL in each case. For the same compound, the MIC was 342 µM (≈ 128 µg/mL) in [9]; above 128 µg/mL in assay [10]; above 128 µg/mL in assay [12]; above 128 µg/mL in assay [13]; 342 µM in assay [14]; above 128 µg/mL in [15]. Moreover, the MIC is above 128 µg/mL in assay [16], above 128 µg/mL in assay [19], 342 µM in [20] and above 128 µg/mL in assay [22]. The result in assay [3], in assay [6], in [11], in assay [17], in [18] and in assay [21] was inactive.

On to `C[C@]12C[C@H](c3ccoc3)OC(=O)[C@@]1(O)[C@@H](O)C[C@@]13COC(=O)C1=CC[C@@H](O)[C@@H]32`, for which the half-maximal inhibitory concentration (IC50) in assay [23] stood at 113.2 µg/mL (≈ 290 µM); in assay [24], 238.1 µg/mL (≈ 610 µM).

For the compound `C[C@]12C[C@H](c3ccoc3)OC(=O)[C@@H]1[C@H](O)C[C@]13COC(=O)C1=CC=C[C@@H]32`, the MIC in assay [1], in [2], in assay [4], in [5], in [7] and in assay [8] was above 128 µg/mL in each case. In addition, the MIC was 359 µM (≈ 128 µg/mL) in assay [9]; above 128 µg/mL in assay [10]; above 128 µg/mL in assay [12]; above 128 µg/mL in [13]; above 128 µg/mL in assay [14]; above 128 µg/mL in assay [15]. In addition, the MIC in assay [16] is above 128 µg/mL; in [19], above 128 µg/mL; in [20] it was above 128 µg/mL; in assay [22], 359 µM. In addition, the outcome in assay [3], in [6], in assay [11], in assay [17], in assay [18] and in assay [21] was inactive.

As to `CC(=O)O[C@H](C[C@@]1(C)[C@H](C)[C@H](O[C@@H]2O[C@H](CO)[C@@H](O)C(=O)[C@H]2O)C[C@@]23COC(=O)C2=CCC[C@@H]31)c1ccoc1`, the MIC in assay [1] was 234 µM; in assay [2], 117 µM; in [4], 234 µM; in [5], above 128 µg/mL; in assay [7], above 128 µg/mL; in [8] it was above 128 µg/mL. Further, the MIC is 234 µM (≈ 128 µg/mL) in [9]; above 128 µg/mL in assay [10]; above 128 µg/mL in [12]; above 128 µg/mL in assay [13]; above 128 µg/mL in [14]; above 128 µg/mL in assay [15]. Further, the MIC in assay [16] was 117 µM; in assay [19], above 128 µg/mL; in [20] it was above 128 µg/mL; in assay [22] it was 234 µM. The outcome in [3], in assay [6], in [11], in assay [17], in assay [18] and in [21] was inactive.

In the case of `C[C@]12C[C@H](c3ccoc3)OC(=O)[C@@H]1[C@H](O)C[C@@]13COC(=O)C1=CC=C[C@H]32`, the IC50 in assay [24] came to 53.5 µg/mL (≈ 150 µM).

For the compound `C[C@]12C[C@H](c3ccoc3)OC(=O)[C@]1(O)[C@H](O)C[C@@]13COC(=O)C1=CCC[C@@H]32`, the MIC in assay [1] is 171 µM; in [2] it was 342 µM; in assay [4] it was 171 µM; in assay [5], above 128 µg/mL; in assay [7], above 128 µg/mL; in assay [8], above 128 µg/mL. The MIC in assay [9] is 171 µM (≈ 64.1 µg/mL); in assay [10], above 128 µg/mL; in assay [12], above 128 µg/mL; in assay [13], above 128 µg/mL; in [14] it was 342 µM; in [15], above 128 µg/mL. Moreover, the MIC in assay [16] is 85.5 µM; in [19] it was above 128 µg/mL; in [20] it was 342 µM; in [22], 171 µM. Further, the result in assay [3], in assay [6], in assay [11], in assay [17], in assay [18] and in assay [21] was inactive.

For `CC(C)c1cc2c(c(O)c1O)[C@@]13CCCC(C)(C)[C@@H]1[C@H](OC3=O)C2=O`, the MIC is 186 µM in assay [1]; 93 µM in assay [2]; 186 µM in [4]; above 128 µg/mL in [5]; above 128 µg/mL in assay [7]; above 128 µg/mL in [8]. Besides, the minimal inhibitory concentration (MIC) is 186 µM (≈ 64.1 µg/mL) in assay [9]; above 128 µg/mL in assay [10]; above 128 µg/mL in assay [12]; above 128 µg/mL in assay [13]; 186 µM in assay [14]; above 128 µg/mL in [15]. The minimal inhibitory concentration (MIC) in assay [16] was 93 µM; in assay [19] it was above 128 µg/mL; in [20], 93 µM; in [22], 93 µM. Also, the outcome in assay [3], in assay [6], in assay [11], in assay [17], in assay [18] and in assay [21] was inactive.
